Common to all, as to format: cell-based
Common to all, as to conditions: read-out: MIC of ceftazidime

Test [1] relates to Escherichia coli DH10B cells expressing VIM-2. Nature of the test: MIC assay, E. coli DH10B cells expressing VIM-2.
The subject of test [2] is Escherichia coli DH10B cells not expressing any MBL. Nature of the test: MIC assay, E. coli DH10B control cells not expressing any MBL. The method in brief: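 Ceftazidime MIC was measured in complex medium against E. coli DH10B carrying no MBL. This strain served as the control for DH10B expressing NDM-1, IMP-1 or VIM-2.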
For test [3], the system named is Escherichia coli DH10B cells expressing IMP-1. The test is described as follows: MIC assay, E. coli DH10B cells expressing IMP-1.
For test [4], the system named is Escherichia coli DH10B cells expressing NDM-1. The test is described as follows: MIC assay, E. coli DH10B cells expressing NDM-1.

SMILES strings stand for the structures.

Regarding `CC(C)(O/N=C(\C(=O)N[C@@H]1C(=O)N2C(C(=O)[O-])=C(C[n+]3ccccc3)CS[C@H]12)c1csc(N)n1)C(=O)O` [ceftazidime], the MIC worked out at 32 µg/mL in test [1], 0.5 µg/mL in test [2], 512 µg/mL in test [3] and 256 µg/mL in test [4].

For the origin of these results see paper PMC6527342 (Journal of chemical information and modeling, 2018).
